This passage reports D, ED50 and SDL results from ChEMBL document CHEMBL1132613 (J Med Chem, 1999).

The structures appear in SMILES notation. “And” between values parts separate entries of the source, which are not always exact repeats. Identical values can stand only once.

Assay type in all cases: functional
For assay [1], the system named is Rattus norvegicus. The assay is described as follows: Percentage of animals failing to emit 50 lever presses within 15 min in rats at 0.08 mg/kg dose. The method in brief:
(§1)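 Two-lever drug discrimination in male Sprague–Dawley rats (200–220 g at start), trained against saline on LSD tartrate (0.08 mg/kg), DOI HCl (0.4 mg/kg) or LY293284 (0.025 mg/kg). FR50 food-pellet reinforcement, levers counterbalanced, 15-min sessions at 22–24 °C. %D is the share of tested rats not completing 50 lever presses within 15 min.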

The target in assay [2] is 5-hydroxytryptamine receptor 2A (Rattus norvegicus) (UniProt P14842). The assay is described as follows: Efficacy against 5-hydroxytryptamine 2A receptor.
Chain of 5-hydroxytryptamine receptor 2A (Rattus norvegicus) (P14842 whole entry): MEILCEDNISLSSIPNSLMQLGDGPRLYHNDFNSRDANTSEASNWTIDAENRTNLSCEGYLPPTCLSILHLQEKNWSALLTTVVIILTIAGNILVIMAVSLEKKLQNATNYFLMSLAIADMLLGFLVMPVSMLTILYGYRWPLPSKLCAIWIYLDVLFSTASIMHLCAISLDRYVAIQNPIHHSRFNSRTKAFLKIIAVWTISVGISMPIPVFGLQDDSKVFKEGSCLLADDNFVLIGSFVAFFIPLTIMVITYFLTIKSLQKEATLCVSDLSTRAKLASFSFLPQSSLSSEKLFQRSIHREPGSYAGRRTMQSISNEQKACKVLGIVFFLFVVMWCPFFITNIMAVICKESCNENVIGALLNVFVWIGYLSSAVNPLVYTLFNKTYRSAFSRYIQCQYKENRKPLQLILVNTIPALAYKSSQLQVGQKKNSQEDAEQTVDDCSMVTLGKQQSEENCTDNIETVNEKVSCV
The subject of assay [3] is Rattus norvegicus. The assay is described as follows: Percentage of animals failing to emit 50 lever presses within 15 min in at 0.01 mg/kg dose. An outline of the steps: as §1
The test system of assay [4] is Rattus norvegicus. The assay can be described thus: Percentage of animals emitting >80% of lever presses in rats at 0.01 mg/kg dose. An outline of the steps: (§2)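 Male Sprague–Dawley rats (200–220 g) in a two-lever, FR50 food-reinforced task. Rats were trained to discriminate saline from LSD tartrate (0.08 mg/kg), DOI HCl (0.4 mg/kg) or LY293284 (0.025 mg/kg) in 15-min sessions. %SDL is the share of rats making over 80% of presses on the drug lever. %D is the share failing to make 50 presses within 15 min. ED50 by Litchfield–Wilcoxon log-probit.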

Assay [5] has as its system Rattus norvegicus. The assay is described as follows: Percentage of animals emitting >80% of lever presses in rats at 0.08 mg/kg dose. An outline of the steps: as §2
Assay [6] relates to Rattus norvegicus. The assay can be described thus: Percentage of animals emitting >80% of lever presses in rats at 0.02 mg/kg dose. An outline of the steps:
as §2

Assay [7] deals with Rattus norvegicus. The assay can be described thus: Percentage of animals failing to emit 50 lever presses within 15 min in rats at 0.04 mg/kg dose. An outline of the steps:
as §1

In assay [8] the test system is Rattus norvegicus. The assay is described as follows: Percentage of animals emitting >80% of lever presses in rats at 0.04 mg/kg dose. An outline of the steps:
as §2

Assay [9] relates to Rattus norvegicus. The assay can be described thus: Percentage of animals failing to emit 50 lever presses within 15 min in rats at 0.02 mg/kg dose. An outline of the steps: as §1
Assay [10] deals with Rattus norvegicus. The assay is described as follows: Percentage of animals emitting >80% of lever presses in rats at a compound dose of 1.12 uM/Kg. An outline of the steps: as §2
Assay [11] has as its system Rattus norvegicus. The assay can be described thus: Percentage of animals failing to emit 50 lever presses within 15 min in rats at a compound dose of 0.2 mg/kg. The method in brief:
as §1

The test system of assay [12] is Rattus norvegicus. The assay can be described thus: Percentage of animals emitting >80% of lever presses in rats at a compound dose of 0.56 uM/Kg. The method in brief:
as §2

Assay [13] concerns Rattus norvegicus. The assay is described as follows: Percentage of animals emitting >80% of lever presses in rats at a compound dose of 0.28 uM/Kg. An outline of the steps: as §2
Assay [14] concerns Rattus norvegicus. The assay can be described thus: Percentage of animals failing to emit 50 lever presses within 15 min in rats at a compound dose of 0.1 mg/kg. An outline of the steps:
as §1

The test system of assay [15] is Rattus norvegicus. The assay can be described thus: Percentage of animals failing to emit 50 lever presses within 15 min in rats at a compound dose of 0.4 mg/kg. The method in brief: as §1

For the molecule `CCN(CC)C(=O)[C@@H]1C=C2c3cccc4[nH]cc(c34)C[C@H]2N(C)C1` [LYSERGIDE], the D in [1] is listed as 0%; in [3] it was 0%; in assay [7], 0%; in assay [9], 7%. Further, the ED50 in assay [2] was 0.037 µmol.kg-1 and 0.016 mg/kg. The SDL amounted to 31% in assay [4], 100% in assay [5], 62% in [6] and 81% in [8].

On to `COc1cc(CC(C)N)c(OC)cc1I` (stereo unspecified), for which the results for the SDL in [10], in assay [12] and in assay [13] were 100%, 89% and 56%, respectively. In addition, in [2], the ED50 is 0.3 µmol.kg-1 and 0.11 mg/kg. The figures for the D in assay [11], in [14] and in assay [15] were 10%, 0% and 0%, respectively.

As usually defined, the ED50 is the midpoint of the dose-response relation. Read a low ED50 as an effect at a small dose.
